# Source: BindingDB's records for doi:10.1016/j.bmcl.2009.05.124 (Amgen, 2009)
# Molecular target: Neuromedin-B receptor (Homo sapiens, UniProt P28336)
# Assay: Displacement of [125I]-(D-Tyr0)NMB from human neuromedin B receptor transfected in HEK293 cells
# How it was run: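 Whole-cell competition binding used 1 × 10⁶ HEK293 cells stably transfected with hNMBR, with 150 pM ¹²⁵I-[D-Tyr0]NMB (2200 Ci/mmol), in DMEM for 1 h at room temperature. Bound ligand was separated by filtration and total bound counts were measured. Day-to-day standard error was <30%; well-to-well variability was <10%.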
# Neuromedin-B receptor, sequence (P28336 whole entry): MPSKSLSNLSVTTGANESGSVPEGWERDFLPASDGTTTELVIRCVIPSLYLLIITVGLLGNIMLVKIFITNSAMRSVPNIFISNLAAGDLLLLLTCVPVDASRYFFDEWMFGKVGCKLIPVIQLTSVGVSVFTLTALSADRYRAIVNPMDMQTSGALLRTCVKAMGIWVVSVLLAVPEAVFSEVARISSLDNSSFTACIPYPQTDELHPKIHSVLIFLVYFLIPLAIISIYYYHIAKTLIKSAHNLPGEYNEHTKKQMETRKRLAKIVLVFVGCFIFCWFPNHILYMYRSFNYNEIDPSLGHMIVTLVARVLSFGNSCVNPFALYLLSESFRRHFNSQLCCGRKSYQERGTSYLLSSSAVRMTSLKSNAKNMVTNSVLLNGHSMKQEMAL
row,IC50 [nM],Structure (SMILES)
1,1300,"CC1(C)CC(=O)C2C(=Nc3ccc(C#N)cc3NC2c2c(F)cccc2Cl)C1 (configuration not stated) [11-(2-chloro-6-fluorophenyl)-3,3-dimethyl-1-oxo-2,3,4,5,10,11-hexahydro-1H-dibenzo[b,e][1,4]diazepine-8-carbonitrile]"
2,250,"CSc1ccccc1C1Nc2cc(C)ccc2N=C2CC3(CCCC3)CC(=O)C21 (configuration not stated) [8'-methyl-11'-(2-(methylthio)phenyl)-4',5',10',11'-tetrahydrospiro[cyclopentane-1,3'-dibenzo[b,e][1,4]diazepin]-1'(2'H)-one]"
3,250,"Cc1ccc2c(c1)NC(c1ccccc1C(F)(F)F)C1C(=O)CC(C)(C)CC1=N2 (configuration not stated) [3,3,8-trimethyl-11-(2-(trifluoromethyl)phenyl)-2,3,4,5,10,11-hexahydro-1H-dibenzo[b,e][1,4]diazepin-1-one]"
4,10000,"CC1(C)CC(=O)C2C(=Nc3ccc(C(N)=O)cc3NC2c2c(F)cccc2Cl)C1 (configuration not stated) [11-(2-chloro-6-fluorophenyl)-3,3-dimethyl-1-oxo-2,3,4,5,10,11-hexahydro-1H-dibenzo[b,e][1,4]diazepine-8-carboxamide]"
5,10000,"Cc1ccc2c(c1)NC(c1c(F)cccc1Cl)C1C(=O)CCC1=N2 (configuration not stated) [10-(2-chloro-6-fluorophenyl)-7-methyl-2,3,9,10-tetrahydrobenzo[b]cyclopenta[e][1,4]diazepin-1(4H)-one]"
6,96,"Cc1ccc2c(c1)NC(c1ccccc1C(F)(F)F)C1C(=O)CC3(CCCC3)CC1=N2 (stereo not drawn) [(-)-8'-methyl-11'-(2-(trifluoromethyl)phenyl)-4',5',10',11'-tetrahydrospiro[cyclopentane-1,3'-dibenzo[b,e][1,4]diazepin]-1'(2'H)-one]"
7,10000,"CC1(C)CC(=O)C2C(=Nc3ccc(C(=O)O)cc3NC2c2c(F)cccc2Cl)C1 (configuration not stated) [11-(2-chloro-6-fluorophenyl)-3,3-dimethyl-1-oxo-2,3,4,5,10,11-hexahydro-1H-dibenzo[b,e][1,4]diazepine-8-carboxylic acid]"
8,280,"Cc1ccc2c(c1)NC(c1ccccc1Cl)C1C(=O)CC(C)(C)CC1=N2 (configuration not stated) [11-(2-chlorophenyl)-3,3,8-trimethyl-2,3,4,5,10,11-hexahydro-1H-dibenzo[b,e][1,4]diazepin-1-one]"
9,10000,"CC1(C)CC(=O)C2C(=Nc3ccc(O)cc3NC2c2c(F)cccc2Cl)C1 (configuration not stated) [11-(2-chloro-6-fluorophenyl)-8-hydroxy-3,3-dimethyl-2,3,4,5,10,11-hexahydro-1H-dibenzo[b,e][1,4]diazepin-1-one]"
10,1300,"CC1(C)CC(=O)C2C(=Nc3ccc(OC(F)(F)F)cc3NC2c2c(F)cccc2Cl)C1 (configuration not stated) [11-(2-chloro-6-fluorophenyl)-3,3-dimethyl-8-(trifluoromethoxy)-2,3,4,5,10,11-hexahydro-1H-dibenzo[b,e][1,4]diazepin-1-one]"
11,1300,"Cc1ccc2c(c1)NC(c1ccccc1F)C1C(=O)CC(C)(C)CC1=N2 (configuration not stated) [11-(2-fluorophenyl)-3,3,8-trimethyl-2,3,4,5,10,11-hexahydro-1H-dibenzo[b,e][1,4]diazepin-1-one]"
12,280,"Cc1ccc2c(c1)NC(c1c(F)cccc1Cl)C1C(=O)CC3(CCCC3)CC1=N2 (configuration not stated) [11'-(2-chloro-6-fluorophenyl)-8'-methyl-4',5',10',11'-tetrahydrospiro[cyclopentane-1,3'-dibenzo[b,e][1,4]diazepin]-1'(2'H)-one]"
